Experimental data published in ChEMBL document CHEMBL4765490 (J Med Chem, 2021).
Values belong to the molecule of their own block, whether it stands above or below them.

Assays:
[1] = molecular target: G protein-coupled receptor kinase 6 (Homo sapiens) (UniProt P43250); experiment: Inhibition of GRK6 (unknown origin) at 1 uM relative to control
[2] = Thermodynamic solubility of compound in phosphate buffer at 6 pH by shake flask method; type: physicochemical; details: pH 6, read-out: Therm_solubility
[3] = Metabolic stability in human liver microsomes assessed as half life at 100 uM in presence of NADPH by LC-MS/MS analysis; type: ADME, Microsome
Summary of the method: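 Stock in DMSO (1 mM) was diluted to a 100 μM working solution in 0.1 M phosphate buffer with 3.3 mM MgCl2. Microsomes (20 mg/mL) were primed with NADPH at 37 °C for 3 min, then dosed with compound. Samples were taken at 0, 5, 10, 15, 30, 45 and 60 min and stopped with cold acetonitrile containing internal standard. Protein was spun out before analysis.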

[4] = Inhibition of PKA (unknown origin) incubated for 30 mins using REBtide substrate by ADP-Glo assay; set-up: species or system Homo sapiens
Summary of the method: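 ADP-Glo reagent was added for 40 min, then detection reagent for 30 min, and luminescence was read. Three experiments in duplicate; curves fitted as for GRK.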

[5] = molecular target: T1, G protein-coupled receptor kinase 5 (Homo sapiens, UniProt P34947)
Target sequence in this assay (P34947 whole entry, looked up): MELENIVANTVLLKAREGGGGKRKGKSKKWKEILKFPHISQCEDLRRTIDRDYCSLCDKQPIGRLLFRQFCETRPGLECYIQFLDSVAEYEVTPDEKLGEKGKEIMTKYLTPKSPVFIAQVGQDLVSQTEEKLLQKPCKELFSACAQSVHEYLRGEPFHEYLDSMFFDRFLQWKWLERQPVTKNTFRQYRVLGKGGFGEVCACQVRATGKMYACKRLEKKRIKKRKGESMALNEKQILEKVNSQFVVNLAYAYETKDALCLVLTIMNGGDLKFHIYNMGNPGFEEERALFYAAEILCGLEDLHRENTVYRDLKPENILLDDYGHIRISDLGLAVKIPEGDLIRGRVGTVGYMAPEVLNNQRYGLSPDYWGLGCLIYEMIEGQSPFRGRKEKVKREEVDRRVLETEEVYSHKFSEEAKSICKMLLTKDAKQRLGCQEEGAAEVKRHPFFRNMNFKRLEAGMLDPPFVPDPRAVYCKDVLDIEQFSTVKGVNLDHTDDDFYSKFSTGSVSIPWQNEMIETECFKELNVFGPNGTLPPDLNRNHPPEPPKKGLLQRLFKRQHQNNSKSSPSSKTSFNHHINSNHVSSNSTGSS

[6] = molecular target: T1, G protein-coupled receptor kinase 5; experiment: Covalent inhibition of GRK5 (unknown origin) using porcine brain tubulin as substrate by [gamma32P]ATP based radiometric assay
Target sequence in this assay (P34947 whole entry): as the sequence (P34947 whole entry, looked up) above

[7] = molecular target: T2, G protein-coupled receptor kinase 3 (Homo sapiens) (UniProt P35626); experiment: Inhibition of GRK3 (unknown origin) at 1 uM relative to control; details: time 3-5 min
T2 sequence (whole entry): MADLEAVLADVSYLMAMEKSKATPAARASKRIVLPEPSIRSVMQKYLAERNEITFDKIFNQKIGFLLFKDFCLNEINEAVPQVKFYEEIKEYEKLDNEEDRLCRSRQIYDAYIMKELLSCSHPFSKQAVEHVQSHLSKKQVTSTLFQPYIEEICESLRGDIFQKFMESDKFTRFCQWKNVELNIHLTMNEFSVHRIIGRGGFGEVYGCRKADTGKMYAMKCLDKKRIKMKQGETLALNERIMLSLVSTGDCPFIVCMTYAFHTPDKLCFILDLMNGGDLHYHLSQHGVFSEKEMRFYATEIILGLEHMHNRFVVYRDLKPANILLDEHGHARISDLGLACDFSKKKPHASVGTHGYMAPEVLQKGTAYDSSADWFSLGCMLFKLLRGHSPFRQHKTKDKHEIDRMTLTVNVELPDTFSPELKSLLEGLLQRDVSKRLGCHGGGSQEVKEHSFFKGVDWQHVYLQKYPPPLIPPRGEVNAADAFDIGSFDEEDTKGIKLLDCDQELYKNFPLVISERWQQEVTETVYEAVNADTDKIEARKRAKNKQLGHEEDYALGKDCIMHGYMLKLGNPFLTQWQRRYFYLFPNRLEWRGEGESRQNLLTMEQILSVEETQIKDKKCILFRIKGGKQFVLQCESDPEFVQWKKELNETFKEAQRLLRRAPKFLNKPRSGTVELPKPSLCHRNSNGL

[8] = species on record: Homo sapiens
[9] = molecular target: T3, Beta-adrenergic receptor kinase 1 (Bos taurus, UniProt P21146); experiment: Inhibition of bovine GRK2 using porcine brain tubulin as substrate incubated for 3 to 5 mins by [gamma32P]ATP based radiometric assay
T3 sequence (P21146 whole entry): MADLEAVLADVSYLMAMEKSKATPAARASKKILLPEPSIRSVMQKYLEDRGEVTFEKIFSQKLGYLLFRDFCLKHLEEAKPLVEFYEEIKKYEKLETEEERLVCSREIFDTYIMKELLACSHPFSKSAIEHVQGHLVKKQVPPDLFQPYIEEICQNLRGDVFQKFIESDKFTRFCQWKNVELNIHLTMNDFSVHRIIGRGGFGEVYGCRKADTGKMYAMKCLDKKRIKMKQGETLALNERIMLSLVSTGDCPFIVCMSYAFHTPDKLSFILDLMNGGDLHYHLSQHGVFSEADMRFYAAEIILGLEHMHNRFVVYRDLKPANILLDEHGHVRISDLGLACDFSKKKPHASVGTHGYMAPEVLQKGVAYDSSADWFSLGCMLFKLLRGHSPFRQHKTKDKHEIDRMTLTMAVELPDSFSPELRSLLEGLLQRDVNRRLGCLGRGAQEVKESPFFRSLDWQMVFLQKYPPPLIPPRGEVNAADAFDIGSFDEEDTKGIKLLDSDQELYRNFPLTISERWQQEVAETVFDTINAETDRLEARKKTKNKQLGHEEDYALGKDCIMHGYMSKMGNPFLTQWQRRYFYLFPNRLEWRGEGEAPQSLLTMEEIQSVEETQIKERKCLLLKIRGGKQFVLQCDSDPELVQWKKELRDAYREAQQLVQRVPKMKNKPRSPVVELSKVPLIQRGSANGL

[10] = molecular target: T1, G protein-coupled receptor kinase 5; experiment: Inhibition of human GRK5 using porcine brain tubulin as substrate incubated for 3 to 5 mins by [gamma32P]ATP based radiometric assay
Target sequence in this assay (P34947 whole entry): as the sequence (P34947 whole entry, looked up) above

G protein-coupled receptor kinase 6 (Homo sapiens), sequence (P43250 whole entry, looked up): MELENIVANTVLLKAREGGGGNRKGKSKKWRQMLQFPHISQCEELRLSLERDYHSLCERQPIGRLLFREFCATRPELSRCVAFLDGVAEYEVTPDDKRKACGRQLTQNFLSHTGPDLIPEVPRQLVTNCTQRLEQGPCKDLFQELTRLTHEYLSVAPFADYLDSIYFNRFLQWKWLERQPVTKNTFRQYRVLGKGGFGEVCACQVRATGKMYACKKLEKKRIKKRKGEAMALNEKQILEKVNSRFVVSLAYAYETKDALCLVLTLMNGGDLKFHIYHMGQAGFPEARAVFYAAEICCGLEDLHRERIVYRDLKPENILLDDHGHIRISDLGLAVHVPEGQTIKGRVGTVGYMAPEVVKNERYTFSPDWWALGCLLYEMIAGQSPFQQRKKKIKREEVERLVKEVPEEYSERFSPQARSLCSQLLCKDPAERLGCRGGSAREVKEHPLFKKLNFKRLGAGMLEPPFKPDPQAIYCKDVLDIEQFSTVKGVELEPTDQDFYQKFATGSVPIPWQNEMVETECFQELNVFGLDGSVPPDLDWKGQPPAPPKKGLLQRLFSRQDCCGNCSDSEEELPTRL

Compound: CCN(CC)CCNC(=O)c1c(C)[nH]c(/C=C2\C(=O)Nc3ccc(F)cc32)c1C (mixture of isomers) [SUNITINIB]
solubility thermodynamic [2]: 350 µg/mL

Compound: Cc1[nH]c(/C=C2\C(=O)Nc3ccc(C(=O)N[C@H](C)c4ccccc4)cc32)c(C)c1NC(=O)CCl (mixture of isomers)
t1/2 [3]: 13.3 min
IC50 [4]: > 250 µM

Compound: Cc1[nH]c(/C=C2\C(=O)Nc3ccc(C(=O)N[C@H](C)c4ccccc4)cc32)c(C)c1NC(=O)CBr (mixture of isomers)
Kinact [5]: > 1 min⁻¹
Ki [6]: 110 nM
inhibition [1]: 97%
inhibition [7]: 21%
Ratio IC50 [8]: 5
IC50 [4]: > 250 µM

Compound: C=CCNC(=O)c1c(C)[nH]c(/C=C2\C(=O)Nc3ccc(C(=O)N[C@H](C)c4ccccc4)cc32)c1C
IC50 [4]: > 250 µM

Compound: Fc1ccc([C@@H]2CCNC[C@H]2COc2ccc3c(c2)OCO3)cc1 [PAROXETINE]
IC50 [4]: 850 µM

Compound: C=CCCNC(=O)c1c(C)[nH]c(/C=C2\C(=O)Nc3ccc(C(=O)N[C@H](C)c4ccccc4)cc32)c1C (mixture of isomers)
IC50 [10]: 1940 nM

Second part, the molecule after the results:

inhibition [1]: 94%
Compound: C#CCNC(=O)c1c(C)[nH]c(/C=C2\C(=O)Nc3ccc(C(=O)N[C@H](C)c4ccccc4)cc32)c1C

IC50 [4]: > 250 µM
Compound: CC1=C(C(=O)Nc2ccc3[nH]ncc3c2)C(c2ccc(F)c(C(=O)NCc3ccccn3)c2)NC(=O)N1 (centres undefined)

IC50 [4]: > 250 µM
Compound: CCN(CC)CCNC(=O)c1c(C)[nH]c(/C=C2\C(=O)Nc3ccc(C(=O)N[C@H](C)c4ccccc4)cc32)c1C

IC50 [4]: > 250 µM
Compound: Cc1[nH]c(/C=C2\C(=O)Nc3ccc(C(=O)N[C@H](C)c4ccccc4)cc32)c(C)c1NC(=O)/C(C#N)=C/C(C)(C)C

IC50 [9]: 130 µM
IC50 [4]: > 250 µM
Compound: C#CCCNC(=O)c1c(C)[nH]c(/C=C2\C(=O)Nc3ccc(C(=O)N[C@H](C)c4ccccc4)cc32)c1C (mixture of isomers)

IC50 [4]: > 250 µM
Compound: Cc1[nH]c(/C=C2\C(=O)Nc3ccc(C(=O)N[C@H](C)c4ccccc4)cc32)c(C)c1NC(=O)C(O)CCl (some centres undefined)
